These results are taken from ChEMBL document CHEMBL1125589, “Verapamil analogues with restricted molecular flexibility” (1991).

Assay [1] is filed under the species Cavia porcellus. The experiment in a line: Compound was tested in vitro for chronotropic activity on isolated atria preparations of guinea pig. The class given is functional.
The species named for assay [2] is Cavia porcellus. The assay is described as follows: Percent inhibition of [Ca2+] induced contraction on K+ depolarized guinea pig aortic strips at […] concentration. The class given is functional, Aorta. In outline:
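Guinea pig aortic strips were depolarized with K+, and contraction was induced with Ca2+. Percent inhibition of that contraction was measured with the test agent at 5·10^-4 M. Results are given as means ± SEM, n = 5-6.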

Assay [3] is filed under the species Cavia porcellus. The experiment in a line: Compound was tested in vitro for ionotropic activity on isolated atria preparations of guinea pig. The class given is functional.
The species entered for assay [4] is Cavia porcellus. The assay is described as follows: Compound was tested in vitro for ionotropic activity on isolated atria preparations of guinea pig at 10E-6 M concentration. The class given is functional.
The species entered for assay [5] is Cavia porcellus. The experiment in a line: Compound was tested in vitro for chronotropic activity on isolated atria preparations of guinea pig at 10E-6 M concentration. The class given is functional. Summed up:
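Chronotropic effect was measured on spontaneously beating isolated guinea pig right atria, with the test agent at 10^-6 M.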

With `COc1ccc(CCN(C)[C@H]2CC[C@](C#N)(c3ccc(OC)c(OC)c3)CC2)cc1OC`, the Negative chronotropic activity in the assay filed under Cavia porcellus [1] stood at 65%. Also, the “Ca2+ antagonistic activity” value in the assay filed under Cavia porcellus [2] is 59%. In the assay listed under Cavia porcellus [3], this compound showed a Negative ionotropic activity of 52%.

The compound `COc1ccc(CCN(C)[C@H]2CC[C@@](C#N)(c3ccc(OC)c(OC)c3)CC2)cc1OC` had a Negative chronotropic activity in the assay filed under Cavia porcellus [1] of 67%. The “Ca2+ antagonistic activity” value in the assay filed under Cavia porcellus [2] is on record as 66%. This compound gave a Negative ionotropic activity in the assay listed under Cavia porcellus [3] of 56%.

Regarding `COc1ccc(CCN(C)CCCC(C#N)(c2ccc(OC)c(OC)c2)C(C)C)cc1OC` (centres undefined) [VERAPAMIL], the Negative ionotropic activity in the assay filed under Cavia porcellus [4] stood at 60%. In addition, the “Ca2+ antagonistic activity” value in the assay listed under Cavia porcellus [2] is on record as 79%. The same compound gave a Negative chronotropic activity in the assay filed under Cavia porcellus [5] of 94%.
